Like-named read-outs stand apart in the source and are kept apart here.
How the values were obtained:
22Rv1 cells [1] = experiment: ATP viability assay; assay type: cell-based; settings: Homo sapiens; for IC50: 22Rv1, 72 h, read-out: approximate IC50, cell viability (taxanes)
Method in brief: (§1)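 Lines kept in RPMI 1640 with 10% FBS, except LAPC-4 in Iscove's medium with 5% FBS. About 1,000 cells/well plated in 384-well plates in 1% serum. Test compound added next day at increasing concentrations. For 22Rv1, agents given alone or combined for 48 h, or taxanes for 72 h. Other lines treated 72 h. ATPlite luminescence read, replicate wells averaged, approximate IC50 estimated.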

[2] = test system: MDR1 activity in 22Rv1-T cells; experiment: Multidrug resistance assay; assay type: cell-based, human; settings: 15 minutes; for fluorescent calcein retention (MDR1 efflux activity): single agent
22Rv1-T cells [3] = experiment: Caspase-3 fluorometric protease assay; assay type: cell-based, human
22Rv1-T cells [4] = experiment: ATP viability assay; assay type: cell-based, human; settings: for cell viability response: 22Rv1-T, time course to 72 hours; for IC50: Homo sapiens, 72 h
Method in brief: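 Paclitaxel-resistant 22Rv1 subline made by serial passage over about 4 months in rising paclitaxel (0-400ng/ml), then maintained in 5ng/ml paclitaxel. About 1,000 cells/well plated in 1% serum in 384-well plates. Next day, taxanes or test compound added alone, or combined with paclitaxel, for up to 72 h. ATPlite luminescence read, replicate wells averaged.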

22Rv1 cells [5] = experiment: Caspase-3 fluorometric protease assay; assay type: cell-based, human; settings: 22Rv1, increasing concentrations, 24 hours
Method in brief: (§2)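 Cells held overnight in 1% serum, then exposed to increasing concentrations of test compound for 24 h. Apoptosis measured as caspase-3 activity with a fluorometric protease assay kit. Activity expressed relative to untreated samples.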

[6] = test system: phosphorylated Bad^Ser112 in C4-2B cells; experiment: Western blot of phospho-Bad Ser112; assay type: cell-based, human; settings: increasing doses, 5 hours
Method in brief: (§3)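 Cells (22Rv1, C4-2B or the paclitaxel-resistant 22Rv1 subline) treated with increasing doses of test compound for 5 h. Lysates immunoblotted for phospho-Bad Ser112 and total Bad, with β-actin as loading control.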

22Rv1-Pim1 cells [7] = experiment: ATP viability assay; assay type: cell-based, human; settings: 72 hours
PC3 cells = experiment: ATP viability assay; assay type: cell-based; settings: Homo sapiens, PC-3, 72 h, read-out: approximate IC50, cell viability
Method in brief: as §1

22Rv1 cells [8] = experiment: Cell cycle analysis by flow cytometry; assay type: cell-based, human; settings: 24 hours, untreated 60%
[9] = test system: p-p21^Thr145 in 22Rv1-Pim1 cells; experiment: Western blot of phospho-p21 Thr145; assay type: cell-based, human; settings: 22Rv1-Pim1, 1μM, 2 hours
LNCaP cells = experiment: ATP viability assay; assay type: cell-based; settings: Homo sapiens, 72 h, read-out: approximate IC50, cell viability
Method in brief: as §1

[10] = test system: MDR1 mRNA in 22Rv1-T cells; experiment: Quantitative real-time RT-PCR of MDR1; assay type: cell-based, human; settings: 22Rv1-T (Supplementary Fig. 3b)
[11] = test system: phosphorylated Bad^Ser112 in 22Rv1-T cells; experiment: Western blot of phospho-Bad Ser112; assay type: cell-based, human; settings: 5 hours
Method in brief: as §3

22Rv1-Pim1 cells [12] = experiment: Caspase-3 fluorometric protease assay; assay type: cell-based; settings: Homo sapiens, 22Rv1, read-out: fold induction of apoptosis (caspase-3) in 22Rv1-Pim1 compared to 22Rv1
LAPC-4 cells = experiment: ATP viability assay; assay type: cell-based; settings: Homo sapiens, LAPC4, 72 h, read-out: approximate IC50, cell viability
Method in brief: as §1

C4-2B cells [13] = experiment: Caspase-3 fluorometric protease assay; assay type: cell-based, human; settings: increasing concentrations, 24 hours
Method in brief: as §2

[14] = test system: phosphorylated Bad^Ser112 in 22Rv1 cells; experiment: Western blot of phospho-Bad Ser112; assay type: cell-based, human; settings: 22Rv1, increasing doses, 5 hours
Method in brief: as §3

RWPE2-W99 cells = experiment: ATP viability assay; assay type: cell-based; settings: Homo sapiens, Keratinocyte, 72 h, read-out: approximate IC50, cell viability
Method in brief: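 RWPE2-W99 kept in Keratinocyte Serum Free Medium with bovine pituitary extract and human recombinant EGF. About 1,000 cells/well plated in 384-well plates in complete medium. Test compound added next day at increasing concentrations for 72 h. Viability read by ATPlite luminescence, replicate wells averaged, approximate IC50 estimated.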

DU145 cells = experiment: ATP viability assay; assay type: cell-based; settings: Homo sapiens, DU-145, 72 h, read-out: approximate IC50, cell viability
Method in brief: as §1

[15] = test system: phospho-p21^Thr145 in 22Rv1 cells; experiment: Western blot of phospho-p21 Thr145; assay type: cell-based, human
C4-2B cells [16] = experiment: ATP viability assay; assay type: cell-based; settings: Homo sapiens, 72 h, read-out: approximate IC50, cell viability
Method in brief: as §1

[17] = test system: phospho-p21^Thr145 in C4-2B cells; experiment: Western blot of phospho-p21 Thr145; assay type: cell-based, human; settings: 5 hour treatment
Method in brief: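 C4-2B cells, kept in RPMI 1640 with 10% FBS, treated 5 h with increasing concentrations of test compound. Western blot probed for phospho-p21 Thr145 and total p21, with β-actin as loading control.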

C4-2B cells [18] = experiment: Cell cycle analysis by flow cytometry; assay type: cell-based, human; settings: 24 hours, untreated 72%
[19] = 22Rv1, 48 h, read-out: cell viability
[20] = read-out: IC50, cell viability (taxanes)

Compound: CC(=O)O[C@H]1C(=O)[C@@]2(C)[C@H]([C@H](OC(=O)c3ccccc3)[C@]3(O)C[C@H](OC(=O)[C@H](O)[C@@H](NC(=O)c4ccccc4)c4ccccc4)C(C)=C1C3(C)C)[C@]1(OC(C)=O)CO[C@@H]1C[C@@H]2O [paclitaxel]
- viability at 0.0025 µM (22Rv1 cells [1]; [19]): 62.6%
- IC50 (22Rv1 cells [1]): ~0.0045 µM
- fluorescent calcein retention (MDR1 efflux activity) [2]: no different from the untreated cells
- change in caspase-3 levels (22Rv1-T cells [3]; increasing doses of paclitaxel alone, 24 hours): lack of change
- cell viability response (22Rv1-T cells [4]; 50nM paclitaxel alone): does not respond
- IC50 (22Rv1-T cells [4]; [20]): > 0.1 µM

Compound: CN1CCC(CNc2ccc3ncc(-c4cccc(OC(F)(F)F)c4)n3n2)CC1 [SGI-1776]
- caspase-3 activity levels (22Rv1 cells [5]): dose-dependent increase
- phosphorylated Bad^Ser112 protein levels [6]: dose-dependent decrease
- viability at 2.5 µM (22Rv1 cells [1]; [19]): 63%
- reduction in IC50 in 22Rv1-Pim1 compared to 22Rv1, cell viability (22Rv1-Pim1 cells [7]): ~3 fold
- IC50 (PC3 cells): ~3 µM
- percentage of cells in the G1 phase (22Rv1 cells [8]; 22Rv1, 2.5μM): 70% ± 2.00
- percentage of cells in the G1 phase (22Rv1 cells [8]; 22Rv1, 7.5μM): 81% ± 1.17
- fluorescent calcein accumulation, combination ([2]; paclitaxel combined with SGI-1776): did not further enhance
- fluorescent calcein retention (MDR1 efflux activity) [2]: dose-dependent increase
- increase of caspase-3 activity compared to untreated cells (22Rv1-T cells [3]; 2.5μM SGI-1776, 24 hours): 1.42 fold
- caspase-3 activity relative to untreated (100%) (22Rv1-T cells [3]; 2.5μM SGI-1776, 24 hours, ± 3): 142%
- increase of caspase-3 activity compared to untreated cells (22Rv1-T cells [3]; 2.5μM SGI-1776 combined with 50nM paclitaxel, 24 hours): 2.7 fold
- caspase-3 activity relative to untreated (100%) (22Rv1-T cells [3]; 2.5μM SGI-1776 combined with 50nM paclitaxel, 24 hours, ± 8, p<0.0001): 269%
- effect on p-p21^Thr145 abundance [9]: dramatic inhibition
- IC50 (LNCaP cells): ~5 µM
- MDR1 mRNA expression levels [10]: did not alter
- concentration of maximal inhibition of phosphorylated Bad^Ser112 [11]: 5 to 7.5 µM
- fold induction at 2.5 µM (22Rv1-Pim1 cells [12]): 1.6
- IC50 (LAPC-4 cells): > 10 µM
- caspase-3 activity levels (C4-2B cells [13]): dose-dependent increase
- phosphorylated Bad^Ser112 protein levels [14]: dose-dependent decrease
- IC50 (RWPE2-W99 cells): ~9 µM
- IC50 (DU145 cells): ~8 µM
- effect on p-p21^Thr145 abundance ([15]; 22Rv1, 1μM, 2 hours): minimal, if any, effect
- concentration of maximal inhibition of phospho-p21^Thr145 ([15]; 22Rv1, 5 hour treatment): 5 µM
- concentration at which significant decrease in p-p21^Thr145 was first observed ([15]; parental 22Rv1 (Fig. 3a)): 2.5 to 5 µM
- IC50 (C4-2B cells [16]): ~4 µM
- concentration of maximal inhibition of phospho-p21^Thr145 [17]: 7.5 µM
- percentage of cells in the G1 phase (C4-2B cells [18]; 2.5μM): 81% ± 1.24
- percentage of cells in the G1 phase (C4-2B cells [18]; 7.5μM): 95% ± 0.16
- cell viability response (22Rv1-T cells [4]; 2.5μM SGI-1776 alone): minimal response
- IC50 (22Rv1-T cells [4]; read-out: approximate IC50, cell viability): ~5 µM

Compound: CC(=O)O[C@@]12CO[C@@H]1C[C@H](O)[C@@]1(C)C(=O)[C@H](O)C3=C(C)[C@@H](OC(=O)[C@H](O)[C@@H](NC(=O)OC(C)(C)C)c4ccccc4)C[C@@](O)([C@@H](OC(=O)c4ccccc4)[C@H]21)C3(C)C [docetaxel]
- IC50 (22Rv1 cells [1]): ~0.0025 µM
- IC50 (22Rv1-T cells [4]; [20]): > 0.1 µM

Reference: article PMC2808126 (Molecular cancer therapeutics, 2009)
